Compounds with a hit are over-represented: about 1.7% of the library has one in this group of screens.
CAL PDZ FP-1 = CAL PDZ (human) peptide binding inhibition. inhibition, % at 24.9 µM. hit rate 0.92% among 300,000. purified CAL PDZ, TMR-peptide fluorescence polarization, 1 h. AID 602252;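 active = mean inhibition of at least 30% with at least half of replicates also reaching 30%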;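 also: 0% = DMSO neutral control and 100% = excess unlabeled competitor peptide PRC23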
PGC1a acetyl inh = modulators of PGC1a acetylation. U2OS PGC1a acetylation, AlphaScreen anti-acetyl-lysine; with virally co-expressed GCN5 acetyltransferase. inhibition, % at 15.6 µM. hit rate 0.17% among 350,000. AID 651687;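 active = every replicate shows inhibition of at least 40%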;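 also: 0% = neutral control wells and 100% = positive control wells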
CAL PDZ FP-2 = human CAL PDZ-peptide interaction inhibition; purified CAL PDZ, TMR-peptide fluorescence polarization, 1 h; Q9HD26; hit rate 0.02% among 330,000; inhibition, % at 20 µM;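 active = highest replicate inhibition of at least 40%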;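 also: plate controls were DMSO neutral control wells for no effect and unlabeled competitor peptide control wells for full effect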
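Control set: unlabelled peptide and DMSO controls / Material: purified CerCALP PDZ construct / Timing: 1 h incubation at room temperature before polarization reading / Doses: 20 µM, one dose / Detection: fluorescence polarization (mP)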
miR-122 sensor = blocks miR-122 activity in Huh7 sensor cells | Huh7 miR-122 Renilla luciferase sensor, 48 h; neutral wells = 0, positive control = 100 | activation (reporter increase), % at 12.5 µM | hit rate 0.3% among 340,000;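 active = mean replicate activation score at least 90 and every replicate individually at or above 90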;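 also: higher luciferase means less miR-122 activity so hits act as miR-122 inhibitors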
F508del corr = CFTR F508del correction in bronchial cells. AID 720511. hit rate 0.36% among 350,000. activity (quench increase), % at 7.58 µM. CFBE cells, YFP halide quenching; stimulated with forskolin plus potentiator P3; % fluorescence drop versus neutral controls;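 active = mean added fluorescence quench of at least 8% versus neutral control, with both replicates also reaching 8%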;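 also: cells transiently co-express mutant CFTR-F508del with the halide-sensitive YFP; corrector assay measuring rescue of mutant channel to the surface after 24 h compound exposure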
ARNT-TACC3 inh = ARNT/TACC3 interaction disruption. Q9Y6A5. AlphaScreen His-ARNT PAS-B/GST-TACC3 binding, luminescence; TACC3 fragment carries E629A point mutation. inhibition, % at 9.99 µM. hit rate 0.66% among 390,000. AID 623870;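 active = mean inhibition of replicates at least 50% and at least half of replicates each reaching 50%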;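 also: 0% = complete ARNT plus TACC3 wells and 100% = ARNT alone without TACC3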
The depositor's hits bear a star; . = no result given; ! = a repeat was not active; [ ] = dose if it differs, or a comment.

SMILES	CAL PDZ FP-1	PGC1a acetyl inh	CAL PDZ FP-2	miR-122 sensor	F508del corr	ARNT-TACC3 inh
CCOC(=O)[C@@H]1[C@@H]2NC(=S)N(C)[C@@]1(C)Oc1ccccc12	.	6	.	.	1	11
CC(=O)OC1CC(OC2C(O)CC(OC3C(O)CC(OC4CCC5(C)C(CCC6C5CC(O)C5(C)C(C7=CC(=O)OC7)CCC65O)C4)OC3C)OC2C)OC(C)C1OC1OC(CO)C(O)C(O)C1O (centres undefined)	0	7	0	126*	-2	0
CC1Oc2cc3c(-c4c(O)cc(O)c5c(O)c6c(cc45)OC(C)C(C)C6=O)c(O)cc(O)c3c(O)c2C(=O)C1C (centres undefined)	8	26	5	-4	.	80*
COC(=O)[C@@H]1[C@@H](CO)[C@@H]2Cn3c(ccc(-c4cccnc4)c3=O)[C@H]1N2S(=O)(=O)c1ccccc1F	.	.	.	-1[16.7 µM]	0	-3
O=C(Cc1cccnc1)N1CCCCN2[C@H](CO)[C@@H](c3ccc(/C=C/c4ccccc4)cc3)[C@@H]2C1	.	-2	.	-2[16.7 µM]	0	-4
COC(=O)[C@H]1[C@H](CO)[C@H]2Cn3c(ccc(/C=C/c4ccccc4)c3=O)[C@@H]1N2C(=O)C1CC1	.	.	.	.	.	-17
COC(=O)[C@@H]1[C@@H](CO)[C@@H]2Cn3c(ccc(/C=C/c4ccccc4)c3=O)[C@H]1N2C(=O)C1CC1	.	.	.	.	.	-3
CNc1cc(Cl)c2nonc2c1[N+](=O)[O-]	-5	68*	0	.	-7	4
COC(=O)c1c(N)n(Cc2ccc(OC)cc2)c2nc3ccccc3nc12	-3	-12	-2	-8	.	15*
CCCCOC(=O)c1ccccc1C(=O)OCCCC	42*	0	0	-6	-2	-1
NC(=O)c1cn(C2OC(CO)C(O)C2O)c2ncnc(N)c12 (centres undefined)	2	93*!	1	-13	-4	-5
O=P(Oc1ccc(-c2ccccc2)cc1)(N1CC1)N1CC1	-10	.	6	-4	9.9*	1
O=[N+]([O-])c1ccc(-c2ccccc2)c([As](=O)(O)O)c1	.	9	0	0	-4	-3
CCC(C)/C=C(C)/C=C/C1=CC2=C(Cl)C(=O)C(C)(OC(C)=O)C(=O)C2=CO1 (centres undefined)	3	4	0	-5	.	49*
O=C1NC(=O)C(=Cc2c(Cl)cccc2Cl)C(=O)N1	3	.	0	.	8.7*	-8
COc1ccc2c(c1OC)CN1CCc3cc4c(cc3[C@H]1C2)OCO4	-3	.	-2	.	.	4
Cc1nc(C)c(C(=O)NN=Cc2ccc(N(CCCl)CCCl)cc2)s1	-4	.	0	.	8.7*	-8
CN(C)c1ccc(C=C2C(=O)NC(=O)NC2=O)cc1	-3	3	0	.	-1	-9
C1CCC2S[C@H]3CCCCC3NC2C1 (some centres undefined)	58*	18	-1	6	2	-6
O=[N+]([O-])c1ccc2c(c1)C(c1ccccc1)=NCCN2	33*	-2	0	.	3	0
CCOC(=O)[C@@H]1[C@@H]2NC(=S)N(C)[C@@]1(COCc1ccc(OC)cc1)Oc1ccccc12	.	0	.	.	2	27
COCCOC(=O)c1c(N)n(Cc2ccco2)c2nc3ccccc3nc12	23	12	-1	17	.	62*
O=C(NN=Cc1ccc(N(CCCl)CCCl)cc1)c1cccnc1	-3	3	0	-4	6	-29
Cc1ccc(-n2c(O)c(/C=N/Nc3ccccc3)c(=O)[nH]c2=O)cc1C	.	.	.	.	-1	.
COC(=O)[C@H]1[C@H](CO)[C@H]2Cn3c(cccc3=O)[C@@H]1N2CCc1ccccc1	.	.	.	.	.	-6
SMILES	CAL PDZ FP-1	PGC1a acetyl inh	CAL PDZ FP-2	miR-122 sensor	F508del corr	ARNT-TACC3 inh
COc1cc2c(cc1OC)-c1c(OC)c(OC)cc3c1[C@H](C2)N(C)CC3	-3	9	2	-6	1	69*
COc1ccc(-c2ccc([C@H]3[C@@H](CO)N4CCCCN(C(=O)Cc5ccccc5)C[C@@H]34)cc2)cc1	.	-16	.	-6[16.7 µM]	-2	1
Cn1c(=O)c2c(nc(N/N=C/c3c(O)n(C4CCCCC4)c(=S)[nH]c3=O)n2C)n(C)c1=O	5	1	0	.	5	52*
CC[C@H](C)/C=C(C)/C=C/C1=CC2=C(Cl)C(=O)[C@@](C)(OC(C)=O)C(=O)C2=CO1	2	8	20	2	.	0
CN(C)c1ccc(C=C2C(=O)NC(=S)NC2=O)cc1	185*	-6	0	5	-3	-2
Cc1cc(OC(C)C(=O)NCc2ccncc2)c2c3c(c(=O)oc2c1)CCC3 (centres undefined)	31*	-2	-1	-5	0	-6
O=C(Cc1ccccn1)N1CCCCN2[C@H](C1)[C@H](c1ccc(-c3ccccc3)cc1)[C@@H]2CO	.	6	.	1[16.7 µM]	-1	6
CC(N)C(=O)NC1C2C(=C(O)CC(O)C2O)C(=O)OC1(C)C(Cl)Cl (centres undefined)	3	74*	-1	-2	-4	-3
CN=C1CN(O)C(c2ccccc2)c2cc(Cl)ccc2N1 (centres undefined)	.	-3	-2	111*	1	9
Cc1cc(OC(C)C(=O)NCc2ccncc2)c2c3c(c(=O)oc2c1)CCCC3 (centres undefined)	-1	-7	-3	-9	2	-7
CN1CC(C(=O)c2cccc(C(F)(F)F)c2)C(c2ccc(Cl)cc2)C1 (centres undefined)	59*	-7	1	0	-1	1
O=c1cc(C2CCNCC2)[nH][nH]1	.	11	-1	156*	.	39
COc1ccc(-c2ccc([C@H]3[C@H](CO)N4CCCCN(C(=O)Cc5ccccc5)C[C@@H]34)cc2)cc1	.	-19	.	-10[16.7 µM]	-5	-19
c1cncc(-c2ccc(C3[C@H]4CNC[C@@H]3N4CC3CC3)cc2)c1 (some centres undefined)	.	8	.	.	4	.
Cc1cccc(-n2c(O)c(/C=N/Nc3nc4c(c(=O)n(C)c(=O)n4C)n3C)c(=O)[nH]c2=S)c1	-5	.	-1	-4	.	72*
Cc1ccccc1-n1c(O)c(/C=N/Nc2nc3c(c(=O)n(C)c(=O)n3C)n2C)c(=O)[nH]c1=S	-1	.	0	.	.	51*
CCC1CN2CCc3cc(OC)c(OC)cc3C2CC1CC1NCCc2c1[nH]c1ccc(O)cc21 (centres undefined)	0	70*	-1	-7	-4	11
O=C1CNC[C@H]2[C@H](c3ccc(Br)cc3)[C@H](CO)N12	.	5	.	.	1	.
Cc1ccc(OC(=O)N(C)C[C@@H]2OCc3ccccc3-c3c(n(C)c4ccccc34)C(=O)N([C@@H](C)CO)C[C@H]2C)cc1	.	.	.	.	2	.
